Activity calls are given as the source filed them. No cut-off for these calls is given here.

Usually IC50 stands for the midpoint of a concentration-inhibition curve.

The test system of data set [1] is MCF7. The data set can be described thus: Induction of azide reporter generation in human MCF7 cells at 50 uM incubated for 72 hrs by confocal laser microscopy. The format is functional, cell-based. The method in brief:
(§1)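 Cells seeded at 4 × 10⁴ per mL (MCF-7) or 1 × 10⁴ per mL (L929) in glass-bottom dishes and kept with azido sugar at 37 °C for 72 h. Washed cells were labelled with 20 μM DBCO-Cy5 for 1 h at 37 °C, formaldehyde-fixed and DAPI-mounted. Confocal imaging; mean fluorescence intensity quantified; mean ± SEM, n = 3.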
A general note: In a reporter assay the amount or activity of a reporter protein is the signal.

The test system of data set [2] is L929. Put plainly: Induction of azide reporter generation in mouse L929 cells at 50 uM incubated for 72 hrs by Western blot analysis. The format is functional, cell-based. The method in brief:
(§2)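 Cells seeded at 4 × 10⁴ per mL (MCF-7, RPMI/5% FBS) or 1 × 10⁴ per mL (L929, DMEM/10% FBS) and fed azido sugar at 37 °C for 72 h. RIPA lysates were cleared, protein-normalised and reacted with 0.5 μM phosphine-PEG3-biotin for 12 h at RT. 20 μg protein run on 8% SDS-PAGE, transferred to PVDF, blocked in BSA/TBST, probed overnight at 4 °C with streptavidin-HRP, ECL detection.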

The subject of data set [3] is MCF7. The data set can be described thus: Induction of azide reporter generation in human MCF7 cells at 50 uM incubated for 72 hrs by Western blot analysis. The format is functional, cell-based. A digest of the protocol:
as §2

For data set [4], the system named is MCF7. The data set can be described thus: Anticancer activity against human MCF7 cells assessed as cell viability at 50 uM by MTT assay relative to control. Conditions: read-out: Activity. The format is functional. For orientation: Tetrazolium assays rely on reduction of a dye to a coloured formazan, in cell work by metabolically active cells.
Data set [5] concerns L929. The data set can be described thus: Induction of azide reporter generation in mouse L929 cells at 50 uM incubated for 72 hrs by confocal laser microscopy. The format is functional, cell-based. The method in brief: as §1
Data set [6] concerns MCF7. The data set can be described thus: Anticancer activity against Tetra-O-acetyl-azidomannosamine engineered human MCF7 cells incubated for 72 hrs by MTT assay. The note with it: MCF7, 72 h. The format is functional, cell-based. A digest of the protocol:
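MCF-7 cells grown in RPMI 1640 with 5% FBS at 37 °C, 5% CO2. Cells were pre-labelled with 50 μM Ac4ManNAz for 72 h, then seeded at 4 × 10⁴ cells per mL. After 24 h they were exposed to prodrug at 0.001–10 μM for 72 h. MTT (0.5 mg mL⁻¹, 4 h) was added, formazan dissolved in DMSO, A570 read. Untreated cells served as control. Triplicates; IC50 from fitted curve; mean ± SEM.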

Data set [7] can be described thus: Selectivity index, ratio of IC50 for mouse L929 cells to IC50 for human MCF7 cells. The format is toxicity. Conditions: L929 cells and MCF7 cells, read-out: Ratio IC50. A digest of the protocol:
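MTT assay on MCF-7 (RPMI, 5% FBS) and L929 (DMEM, 10% FBS) at 37 °C, 5% CO2. Some cells were first given 50 μM azido-sugar for 72 h. Cells were seeded at 4 × 10⁴ or 1 × 10⁵ cells/mL for 24 h, then treated with 0.001–10 μM for 72 h. MTT 0.5 mg/mL, 4 h, DMSO, A570; untreated control; triplicate; IC50 from fitted curves; ratio L929/MCF-7.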

A short description of data set [8]: Cytotoxicity against Tetra-O-acetyl-azidomannosamine engineered mouse L929 cells incubated for 72 hrs by MTT assay. The format is toxicity, cell-based. The note with it: L929 cells engineered with Tetra-O-acetyl-azidomannosamine. The method in brief: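 L929 cells grown in DMEM with 10% FBS at 37 °C, 5% CO2. Cells were pre-labelled with 50 μM Ac4ManNAz for 72 h, then seeded at 1 × 10⁵ cells per mL. After 24 h they were exposed to prodrug at 0.001–10 μM for 72 h. MTT (0.5 mg mL⁻¹, 4 h) was added, formazan dissolved in DMSO, A570 read. Untreated cells served as control. Triplicates; IC50 from fitted curve; mean ± SEM.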

For `CC(=O)N[C@H]1[C@H]([C@H](OC(C)=O)[C@@H](CN=[N+]=[N-])OC(C)=O)O[C@@](OC(C)=O)(C(=O)O)C[C@@H]1OC(C)=O`, the result in the data set with MCF7 [1] and with MCF7 [3] was Active. Besides, the result in the data set with L929 [2] and with L929 [5] was inactive. For the same compound, the viability at 50 µM in the data set on MCF7 [4] amounted to 100%.

The compound `COc1cccc2c1C(=O)c1c(O)c3c(c(O)c1C2=O)C[C@@](O)(C(=O)CO)C[C@@H]3OC1C[C@@H](NC(=O)c2ccccc2P(c2ccccc2)c2ccccc2)[C@@H](O)[C@@H](C)O1` (some centres undefined) displayed an IC50 in the data set with MCF7 [6] of 0.2 µM. Besides, the selectivity ratio in data set [7] was found to be 2. Inhibition in data set [8] was half-maximal at 7.7 µM (IC50 at 72 h).

As to `CC(=O)OC[C@H]1OC(OC(C)=O)[C@@H](NC(=O)CN=[N+]=[N-])[C@@H](OC(C)=O)[C@@H]1OC(C)=O` (some centres undefined), the outcome in the data set with MCF7 [1], in the data set with L929 [2], with MCF7 [3] and with L929 [5] was Active. Moreover, in the data set on MCF7 [4], the viability at 50 µM stood at 100%.

Consider `O=C(Nc1ccc(N(CCCl)CCCl)cc1)c1ccccc1P(c1ccccc1)c1ccccc1`, for which the selectivity ratio in data set [7] was found to be 2.

For `CC(=O)N[C@H]1[C@H]([C@H](O)[C@H](O)CN=[N+]=[N-])OC(O)(C(=O)O)C[C@@H]1O` (single isomer, unassigned), the outcome in the data set with MCF7 [1] and in the data set with MCF7 [3] was Active. The outcome with L929 [2] and in the data set with L929 [5] was inactive. In addition, the viability at 50 µM in the data set on MCF7 [4] is 100%.

The values above are taken from ChEMBL document CHEMBL5335786, “Bioorthogonal activation of prodrugs, for the potential treatment of breast cancer, using the Staudinger reaction” (RSC Med Chem, 2023).
